Among the data in ChEMBL document CHEMBL1681705, “Optimisation of ITK inhibitors through successive iterative design cycles” (Bioorg Med Chem Lett, 2011) are residual activity and inhibition values, retold here.

Experiment [1] has as its target LIM domain kinase 1 (Homo sapiens) (UniProt P53667). The experiment is described as follows: Inhibition of LIMK1 at 1 uM; values are per cent of control.
For experiment [2], the target named is Tyrosine-protein kinase ABL1 (Homo sapiens) (UniProt P00519). The experiment is described as follows: Inhibition of Abl at 0.1 uM; values are per cent of control.
Experiment [3] deals with Tyrosine-protein kinase Fgr (Homo sapiens) (UniProt P09769). In words: Inhibition of Fgr at 0.1 uM; values are per cent of control.
The target of experiment [4] is Fibroblast growth factor receptor 4 (Homo sapiens) (UniProt P22455). The experiment is described as follows: Inhibition of FGFR4 at 0.1 uM; values are per cent of control.
Experiment [5] addresses Insulin receptor (Homo sapiens) (UniProt P06213). The experiment is described as follows: Inhibition of IR at 1 uM; values are per cent of control.
In experiment [6] the target is T1, Dual specificity mitogen-activated protein kinase kinase 6 (Homo sapiens) (UniProt P52564).
T1 sequence (whole entry): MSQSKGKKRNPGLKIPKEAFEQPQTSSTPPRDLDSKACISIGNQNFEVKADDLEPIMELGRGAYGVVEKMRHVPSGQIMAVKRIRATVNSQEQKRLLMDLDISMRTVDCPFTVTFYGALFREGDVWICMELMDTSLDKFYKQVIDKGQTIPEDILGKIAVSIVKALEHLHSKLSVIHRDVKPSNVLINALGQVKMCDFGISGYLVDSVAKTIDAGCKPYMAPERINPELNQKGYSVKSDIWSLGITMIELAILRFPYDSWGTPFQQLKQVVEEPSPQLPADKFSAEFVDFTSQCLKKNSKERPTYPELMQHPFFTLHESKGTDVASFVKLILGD
The experiment is described as follows: Inhibition of MKK6 at 0.1 uM; values are per cent of control.

The target of experiment [7] is T2, Tyrosine-protein kinase JAK3 (Homo sapiens) (UniProt P52333).
T2 sequence (whole entry): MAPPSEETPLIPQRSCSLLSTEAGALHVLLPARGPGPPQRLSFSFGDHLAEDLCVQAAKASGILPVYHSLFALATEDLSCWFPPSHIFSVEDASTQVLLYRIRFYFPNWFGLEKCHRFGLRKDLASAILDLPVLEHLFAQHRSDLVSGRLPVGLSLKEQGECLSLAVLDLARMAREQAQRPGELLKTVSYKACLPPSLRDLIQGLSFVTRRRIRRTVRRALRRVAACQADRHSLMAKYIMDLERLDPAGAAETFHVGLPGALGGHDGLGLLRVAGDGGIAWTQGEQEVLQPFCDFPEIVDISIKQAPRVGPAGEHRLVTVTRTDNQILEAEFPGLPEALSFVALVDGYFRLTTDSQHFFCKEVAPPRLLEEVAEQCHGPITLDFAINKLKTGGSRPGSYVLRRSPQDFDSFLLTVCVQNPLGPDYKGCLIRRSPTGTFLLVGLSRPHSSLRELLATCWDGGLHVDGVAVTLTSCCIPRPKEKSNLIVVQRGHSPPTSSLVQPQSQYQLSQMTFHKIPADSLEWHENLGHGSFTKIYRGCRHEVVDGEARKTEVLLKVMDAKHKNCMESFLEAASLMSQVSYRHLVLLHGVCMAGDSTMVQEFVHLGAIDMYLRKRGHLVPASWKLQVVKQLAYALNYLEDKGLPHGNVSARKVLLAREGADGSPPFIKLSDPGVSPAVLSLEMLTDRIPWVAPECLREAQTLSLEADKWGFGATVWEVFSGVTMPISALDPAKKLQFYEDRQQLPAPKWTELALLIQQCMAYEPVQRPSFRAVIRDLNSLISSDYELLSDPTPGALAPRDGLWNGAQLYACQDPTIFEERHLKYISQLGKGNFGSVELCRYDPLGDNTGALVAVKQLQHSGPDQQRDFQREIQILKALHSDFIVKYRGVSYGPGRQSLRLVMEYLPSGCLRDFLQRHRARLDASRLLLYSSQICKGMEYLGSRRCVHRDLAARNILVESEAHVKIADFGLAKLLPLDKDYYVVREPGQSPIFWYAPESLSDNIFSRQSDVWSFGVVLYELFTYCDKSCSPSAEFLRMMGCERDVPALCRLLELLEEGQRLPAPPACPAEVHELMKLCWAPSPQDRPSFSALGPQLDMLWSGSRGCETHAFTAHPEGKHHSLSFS
In words: Inhibition of JAK3 at 0.1 uM; values are per cent of control.

Experiment [8] deals with Receptor tyrosine-protein kinase erbB-4 (Homo sapiens) (UniProt Q15303). The experiment is described as follows: Inhibition of ErbB4 at 1 uM; values are per cent of control.
The target of experiment [9] is Ephrin type-A receptor 7 (Homo sapiens) (UniProt Q15375). The experiment is described as follows: Inhibition of EphA7 at 1 uM; values are per cent of control.
In experiment [10] the target is Proto-oncogene tyrosine-protein kinase receptor Ret (Homo sapiens) (UniProt P07949). The experiment is described as follows: Inhibition of Ret at 1 uM; values are per cent of control.
Experiment [11] has as its target Receptor-interacting serine/threonine-protein kinase 2 (Homo sapiens) (UniProt O43353). The experiment is described as follows: Inhibition of RIPK2 at 1 uM; values are per cent of control.
For experiment [12], the target named is Mitogen-activated protein kinase 1 (Homo sapiens) (UniProt P28482). In words: Inhibition of MAPK1 at 1 uM. A digest of the protocol: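 Single-point screen within a 108-kinase selectivity panel. Each kinase was tested with inhibitor at 0.1 and 1.0 micromolar, and activity was recorded as percent inhibition.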
The target in experiment [13] is RAF proto-oncogene serine/threonine-protein kinase (Homo sapiens) (UniProt P04049). In words: Inhibition of c-RAF at 0.1 uM; values are per cent of control.
Experiment [14] has as its target Serine/threonine-protein kinase pim-1 (Homo sapiens) (UniProt P11309). The experiment is described as follows: Inhibition of Pim-1 at 1 uM; values are per cent of control.

Sequence of Serine/threonine-protein kinase pim-1 (Homo sapiens) (P11309 whole entry, looked up): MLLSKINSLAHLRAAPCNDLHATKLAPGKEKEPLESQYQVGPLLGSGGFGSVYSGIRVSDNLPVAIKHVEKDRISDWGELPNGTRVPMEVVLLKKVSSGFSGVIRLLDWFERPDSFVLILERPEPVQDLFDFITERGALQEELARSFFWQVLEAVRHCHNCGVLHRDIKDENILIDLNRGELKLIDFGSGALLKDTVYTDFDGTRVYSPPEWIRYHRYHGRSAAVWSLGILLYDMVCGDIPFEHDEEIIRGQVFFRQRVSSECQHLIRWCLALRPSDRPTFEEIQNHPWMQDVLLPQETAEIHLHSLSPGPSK
Sequence of Ephrin type-A receptor 7 (Homo sapiens) (Q15375 28-998 limits assumed): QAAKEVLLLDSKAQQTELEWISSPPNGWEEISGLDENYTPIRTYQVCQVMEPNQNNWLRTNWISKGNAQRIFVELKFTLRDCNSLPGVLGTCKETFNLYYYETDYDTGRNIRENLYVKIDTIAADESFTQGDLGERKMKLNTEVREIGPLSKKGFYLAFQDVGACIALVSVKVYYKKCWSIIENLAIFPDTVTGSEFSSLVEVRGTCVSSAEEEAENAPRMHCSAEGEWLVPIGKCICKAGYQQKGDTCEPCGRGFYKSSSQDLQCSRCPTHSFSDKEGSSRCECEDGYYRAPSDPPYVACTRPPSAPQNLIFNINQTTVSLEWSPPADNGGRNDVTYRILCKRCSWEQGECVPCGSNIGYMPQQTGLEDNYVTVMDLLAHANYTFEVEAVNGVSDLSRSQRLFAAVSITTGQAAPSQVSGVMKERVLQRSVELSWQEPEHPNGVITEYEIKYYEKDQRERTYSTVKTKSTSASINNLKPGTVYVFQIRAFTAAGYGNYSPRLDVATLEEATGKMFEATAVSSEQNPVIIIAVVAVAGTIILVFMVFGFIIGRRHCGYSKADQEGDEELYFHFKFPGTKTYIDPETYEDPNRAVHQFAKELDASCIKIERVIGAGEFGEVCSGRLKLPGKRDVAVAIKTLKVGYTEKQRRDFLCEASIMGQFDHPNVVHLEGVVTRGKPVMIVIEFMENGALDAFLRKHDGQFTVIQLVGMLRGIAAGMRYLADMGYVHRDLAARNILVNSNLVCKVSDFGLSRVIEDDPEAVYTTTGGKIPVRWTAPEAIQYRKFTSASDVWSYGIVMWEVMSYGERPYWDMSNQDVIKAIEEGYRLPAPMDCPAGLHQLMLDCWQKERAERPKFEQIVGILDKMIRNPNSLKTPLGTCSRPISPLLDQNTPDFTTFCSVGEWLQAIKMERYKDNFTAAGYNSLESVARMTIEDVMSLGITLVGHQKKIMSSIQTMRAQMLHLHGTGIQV
Sequence of Receptor tyrosine-protein kinase erbB-4 (Homo sapiens) (Q15303 whole entry): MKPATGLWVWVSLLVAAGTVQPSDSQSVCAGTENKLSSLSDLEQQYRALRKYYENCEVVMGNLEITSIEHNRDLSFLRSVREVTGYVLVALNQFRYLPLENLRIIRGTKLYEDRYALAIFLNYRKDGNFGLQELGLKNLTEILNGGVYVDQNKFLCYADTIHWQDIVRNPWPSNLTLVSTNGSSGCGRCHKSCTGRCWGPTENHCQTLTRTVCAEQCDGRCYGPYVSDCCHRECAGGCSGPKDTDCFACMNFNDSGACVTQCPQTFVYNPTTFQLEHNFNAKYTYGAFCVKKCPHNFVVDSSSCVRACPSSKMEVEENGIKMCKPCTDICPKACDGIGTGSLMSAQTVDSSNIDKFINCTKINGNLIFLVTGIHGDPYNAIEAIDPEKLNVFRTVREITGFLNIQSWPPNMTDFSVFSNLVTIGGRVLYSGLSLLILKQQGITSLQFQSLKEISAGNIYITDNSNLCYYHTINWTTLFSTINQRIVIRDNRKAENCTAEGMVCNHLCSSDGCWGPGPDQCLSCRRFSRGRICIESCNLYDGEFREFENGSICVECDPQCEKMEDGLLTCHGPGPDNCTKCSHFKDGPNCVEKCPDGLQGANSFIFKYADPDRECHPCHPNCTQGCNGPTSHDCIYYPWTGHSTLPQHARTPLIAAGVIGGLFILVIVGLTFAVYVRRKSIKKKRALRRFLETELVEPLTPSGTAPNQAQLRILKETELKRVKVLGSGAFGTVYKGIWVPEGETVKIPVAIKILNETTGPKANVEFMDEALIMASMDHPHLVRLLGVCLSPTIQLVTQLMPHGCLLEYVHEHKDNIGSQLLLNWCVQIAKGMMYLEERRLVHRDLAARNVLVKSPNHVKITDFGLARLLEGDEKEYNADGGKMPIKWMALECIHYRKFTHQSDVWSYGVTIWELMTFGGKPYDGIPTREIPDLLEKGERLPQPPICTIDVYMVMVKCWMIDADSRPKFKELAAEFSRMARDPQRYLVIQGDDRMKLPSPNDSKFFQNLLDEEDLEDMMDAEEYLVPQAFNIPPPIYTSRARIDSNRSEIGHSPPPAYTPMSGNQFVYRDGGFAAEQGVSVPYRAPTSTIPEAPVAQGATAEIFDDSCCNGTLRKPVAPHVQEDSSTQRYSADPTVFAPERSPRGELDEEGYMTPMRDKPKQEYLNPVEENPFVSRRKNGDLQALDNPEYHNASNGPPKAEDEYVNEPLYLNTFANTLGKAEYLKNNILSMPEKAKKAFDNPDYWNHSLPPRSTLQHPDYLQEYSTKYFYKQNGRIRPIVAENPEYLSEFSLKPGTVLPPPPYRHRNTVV
Sequence of Insulin receptor (Homo sapiens) (P06213 28-758 limits assumed): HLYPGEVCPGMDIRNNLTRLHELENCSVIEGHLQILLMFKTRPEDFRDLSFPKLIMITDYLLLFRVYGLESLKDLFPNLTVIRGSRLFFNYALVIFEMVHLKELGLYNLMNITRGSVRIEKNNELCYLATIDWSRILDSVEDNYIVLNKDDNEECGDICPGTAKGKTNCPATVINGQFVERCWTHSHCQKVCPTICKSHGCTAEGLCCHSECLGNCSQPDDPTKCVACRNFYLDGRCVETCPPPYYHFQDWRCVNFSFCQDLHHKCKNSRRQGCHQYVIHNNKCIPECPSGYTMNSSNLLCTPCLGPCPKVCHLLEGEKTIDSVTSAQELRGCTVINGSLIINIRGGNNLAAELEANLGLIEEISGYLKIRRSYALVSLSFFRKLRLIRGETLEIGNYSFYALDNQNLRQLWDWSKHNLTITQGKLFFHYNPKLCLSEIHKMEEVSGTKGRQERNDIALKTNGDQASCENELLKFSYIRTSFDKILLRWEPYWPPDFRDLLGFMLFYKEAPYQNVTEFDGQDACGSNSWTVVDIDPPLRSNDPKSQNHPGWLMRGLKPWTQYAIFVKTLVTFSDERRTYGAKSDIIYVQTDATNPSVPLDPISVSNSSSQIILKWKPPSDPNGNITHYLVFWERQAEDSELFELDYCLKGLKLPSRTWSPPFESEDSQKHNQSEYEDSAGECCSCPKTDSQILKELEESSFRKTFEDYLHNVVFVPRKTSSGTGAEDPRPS
Sequence of Insulin receptor (Homo sapiens) (P06213 763-1382 limits assumed): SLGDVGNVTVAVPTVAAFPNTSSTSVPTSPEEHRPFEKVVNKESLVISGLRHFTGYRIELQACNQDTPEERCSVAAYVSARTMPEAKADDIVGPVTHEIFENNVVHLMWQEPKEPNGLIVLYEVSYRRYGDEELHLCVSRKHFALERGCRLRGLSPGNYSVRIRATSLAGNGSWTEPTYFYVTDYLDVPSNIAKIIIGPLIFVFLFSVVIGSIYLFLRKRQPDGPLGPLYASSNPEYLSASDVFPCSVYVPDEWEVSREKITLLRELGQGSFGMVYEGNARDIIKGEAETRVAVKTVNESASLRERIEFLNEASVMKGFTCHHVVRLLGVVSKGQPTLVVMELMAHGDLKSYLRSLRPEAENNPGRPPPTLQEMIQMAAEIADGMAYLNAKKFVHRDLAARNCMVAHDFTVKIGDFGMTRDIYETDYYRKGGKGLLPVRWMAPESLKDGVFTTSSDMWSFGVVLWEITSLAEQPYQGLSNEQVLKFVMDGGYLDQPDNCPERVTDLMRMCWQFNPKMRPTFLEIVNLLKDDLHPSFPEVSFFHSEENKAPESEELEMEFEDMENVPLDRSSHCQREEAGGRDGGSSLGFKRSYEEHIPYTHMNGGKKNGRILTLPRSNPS
Sequence of RAF proto-oncogene serine/threonine-protein kinase (Homo sapiens) (P04049 whole entry): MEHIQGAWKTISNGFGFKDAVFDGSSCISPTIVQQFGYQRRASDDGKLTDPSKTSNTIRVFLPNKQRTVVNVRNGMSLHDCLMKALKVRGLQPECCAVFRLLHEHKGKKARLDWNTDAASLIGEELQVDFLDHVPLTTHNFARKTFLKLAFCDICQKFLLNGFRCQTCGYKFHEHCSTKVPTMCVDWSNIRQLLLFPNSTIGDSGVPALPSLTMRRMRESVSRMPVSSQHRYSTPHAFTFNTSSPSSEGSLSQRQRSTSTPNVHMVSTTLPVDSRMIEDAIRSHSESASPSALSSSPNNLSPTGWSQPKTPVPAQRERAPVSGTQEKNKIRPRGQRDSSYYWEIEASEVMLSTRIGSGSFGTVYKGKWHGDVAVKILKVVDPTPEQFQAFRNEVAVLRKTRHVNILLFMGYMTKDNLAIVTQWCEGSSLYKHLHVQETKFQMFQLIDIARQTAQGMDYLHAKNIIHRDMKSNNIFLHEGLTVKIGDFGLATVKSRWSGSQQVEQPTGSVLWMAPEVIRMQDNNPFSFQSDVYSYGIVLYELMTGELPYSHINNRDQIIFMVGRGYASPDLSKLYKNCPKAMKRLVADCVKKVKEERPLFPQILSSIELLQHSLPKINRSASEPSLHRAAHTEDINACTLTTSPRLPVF
Sequence of Mitogen-activated protein kinase 1 (Homo sapiens) (P28482 whole entry): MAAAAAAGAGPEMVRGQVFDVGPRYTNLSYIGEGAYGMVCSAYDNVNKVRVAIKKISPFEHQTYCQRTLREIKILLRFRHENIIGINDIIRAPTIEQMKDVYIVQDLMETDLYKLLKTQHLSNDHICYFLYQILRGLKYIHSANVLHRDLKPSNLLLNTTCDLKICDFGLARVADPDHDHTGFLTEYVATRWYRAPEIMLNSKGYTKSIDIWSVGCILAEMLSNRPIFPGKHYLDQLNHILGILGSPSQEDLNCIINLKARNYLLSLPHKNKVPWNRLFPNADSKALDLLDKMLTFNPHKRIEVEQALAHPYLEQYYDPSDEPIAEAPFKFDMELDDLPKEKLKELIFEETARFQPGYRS

Turning to `Cc1ccc2cc(-c3n[nH]c4ccc(NC5CCNC5)cc34)[nH]c2c1` (stereo not drawn), the residual activity in experiment [1] came out at 4%; in [2], 3%; in experiment [3], 0%; in experiment [4], 63%; in [5], 66%; in experiment [6] it was 57%. For the same molecule, the residual activity in [7] stood at 25%; in experiment [8], 81%; in experiment [9], 16%; in [10], 3%; in experiment [11], 53%; in experiment [13], 92%. Moreover, the residual activity in experiment [14] was found to be 91%. In experiment [12], this molecule gave an inhibition of 64%.
On to `Cc1ccc2cc(-c3n[nH]c4ccc(NC5CCN(Cc6ccccc6)CC5)cc34)[nH]c2c1`, for which the residual activity in experiment [1] was found to be 73%; in experiment [2] it was 18%; in experiment [3] it was 2%; in experiment [4] it was 65%; in [5] it was 60%; in experiment [6] it was 90%. In addition, the residual activity in experiment [7] is 52%; in experiment [8], 10%; in experiment [9], 16%; in [10], -2%; in experiment [11], 78%; in experiment [13] it was 101%. Besides, the residual activity in experiment [14] was determined as 93%. The same molecule had an inhibition in [12] of 84%.
